Experimental data taken from ChEMBL document CHEMBL1138683 (J Med Chem, 2004).

What was measured:
[1] = Anti convulsant activity administered intra peritoneally to mouse for toxicity at 0.5 hr with dose of 30 mg/kg; 0/4= No of animals exhibiting toxicity /No of animals tested; type: organism-based; set-up: dose 30 mg/kg; details: in vivo, ip
Mus musculus [2] = assay: Anti convulsant activity administered intra peritoneally to mouse at maximal electroshock test at 4 hr after the drug administered with dose of 30 mg/kg; 0/1= No of animals protected /No of animals tested; type: functional
Mus musculus [3] = assay: Anti convulsant activity administered intra peritoneally to mouse at maximal electroshock test at 0.5 h after the drug administered with dose of 300 mg/kg; 0/1= No of animals protected /No of animals tested; type: functional
[4] = Anti convulsant activity administered intra peritoneally to mouse for toxicity at 0.5 hr with dose of 300 mg/kg; 0/4= No of animals exhibiting toxicity /No of animals tested; type: organism-based; set-up: dose 300 mg/kg; details: in vivo, ip
Mus musculus [5] = assay: Anti convulsant activity administered intra peritoneally to mouse for subcutaneous metrazol test at 0.5 hr with dose of 30 mg/kg; 0/1= No of animals protected /No of animals tested; type: functional
[6] = Anti convulsant activity administered intra peritoneally to mouse for toxicity at 0.5 hr with dose of 100 mg/kg; 0/8= No of animals exhibiting toxicity /No of animals tested; type: organism-based; set-up: dose 100 mg/kg; details: in vivo, ip
Mus musculus [7] = assay: Anti convulsant activity administered intra peritoneally to mouse for subcutaneous metrazol test at 0.5 h with dose of 300 mg/kg; 0/1= No of animals protected /No of animals tested; type: functional
Mus musculus [8] = assay: Anti convulsant activity administered intra peritoneally to mouse for subcutaneous metrazol test at 4 hr after the drug administered with dose of 100 mg/kg; 0/1= No of animals protected /No of animals tested; type: functional
[9] = (§1) Anti convulsant activity administered intra peritoneally to mouse for toxicity at 4 hr with dose of 30 mg/kg; 0/2= No of animals exhibiting toxicity /No of animals tested; type: organism-based; set-up: dose 30 mg/kg; details: in vivo, ip
Rattus norvegicus [10] = assay: Anticonvulsant activity after oral administration of 50 mg/kg dose after 30 min in rats; + means 25% of the animals protected; type: functional, organism-based; set-up: dose 50 mg/kg
Outline: (§2)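 Rats dosed orally with compound dissolved or suspended in 0.5% methylcellulose (0.04 mL per 10 g body weight). Anticonvulsant protection (MES or scMet) and toxicity scored at 15 min, 30 min, 1 h, 2 h and 4 h after dosing. Graded in steps of 25% of animals protected or showing toxicity.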

Mus musculus [11] = assay: Anti convulsant activity administered intra peritoneally to mouse for subcutaneous metrazol test at 4 hr with dose of 300 mg/kg; 0/1= No of animals protected /No of animals tested; type: functional
Mus musculus [12] = assay: as §1; type: functional
Mus musculus [13] = assay: Anti convulsant activity administered intra peritoneally to mouse at maximal electroshock test at 4 hr after the drug administered with dose of 100 mg/kg; 0/3= No of animals protected /No of animals tested; type: functional
Mus musculus [14] = assay: Anti convulsant activity administered intra peritoneally to mouse at maximal electroshock test at 0.5 h after the drug administered with dose of 30 mg/kg; 0/1= No of animals protected /No of animals tested; type: functional
[15] = Anti convulsant activity administered intra peritoneally to mouse for toxicity at 4 hr with dose of 300 mg/kg; 0/2= No of animals exhibiting toxicity /No of animals tested; type: organism-based; set-up: dose 300 mg/kg; details: in vivo, ip
[16] = Anti convulsant activity administered intra peritoneally to mouse for toxicity at 4 hr with dose of 100 mg/kg; 0/4= No of animals exhibiting toxicity /No of animals tested; type: organism-based; set-up: dose 100 mg/kg; details: in vivo, ip
Mus musculus [17] = assay: Anti convulsant activity administered intra peritoneally to mouse at maximal electroshock test at 4 hr after the drug administered with dose of 300 mg/kg; 0/1= No of animals protected /No of animals tested; type: functional
Mus musculus [18] = assay: Anti convulsant activity administered intra peritoneally to mouse for subcutaneous metrazol test at 4 hr after the drug administered with dose of 30 mg/kg; 0/1= No of animals protected /No of animals tested; type: functional; details: route intraperitoneal
Rattus norvegicus [19] = assay: Anticonvulsant activity after oral administration of 100 mg/kg dose after 2 hr in rats;++ means 50% of the animals protected; type: functional, organism-based; set-up: dose 100 mg/kg
Outline: (§3)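 Oral dosing of rats at a single dose, compound dissolved or suspended in 0.5% methylcellulose. Protection in the MES or scMet test checked 15 min, 30 min, 1 h, 2 h and 4 h after dosing. Scored as 25/50/75/100% of animals protected (+ to ++++), – for none.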

Rattus norvegicus [20] = assay: Anticonvulsant activity after oral administration of 100 mg/kg dose after 2 hr in rats; + means 25% of the animals protected; type: functional, organism-based; set-up: dose 100 mg/kg; outline: as §3
Rattus norvegicus [21] = assay: Anticonvulsant activity after oral administration of 100 mg/kg dose after 4 hr in rats; +means 25% of the animals protected; type: functional, organism-based; set-up: dose 100 mg/kg; outline: as §3
Rattus norvegicus [22] = assay: Anticonvulsant activity after oral administration of 100 mg/kg dose after 1 hr in rats; + means 25% of the animals protected; type: functional, organism-based; set-up: dose 100 mg/kg; outline: as §3
Rattus norvegicus [23] = assay: Anticonvulsant activity after oral administration of 100 mg/kg dose after 30 min in rats; +++ means 75% of the animals protected; type: functional, organism-based; set-up: dose 100 mg/kg; outline: as §3
Mus musculus [24] = assay: Anti convulsant activity administered intra peritoneally to mouse for subcutaneous metrazol test at 0.5 hr with dose of 100 mg/kg; 0/1= No of animals protected /No of animals tested; type: functional
[25] = Anti convulsant activity administered intra peritoneally to mouse for toxicity at 0.5 hr with dose of 300 mg/kg; 4/4= No of animals exhibiting toxicity /No of animals tested; type: organism-based; set-up: dose 300 mg/kg; details: in vivo, ip
Rattus norvegicus [26] = assay: Anticonvulsant activity after oral administration of 100 mg/kg dose after 4 hr in rats;+ means 25% of the animals protected; type: functional, organism-based; set-up: dose 100 mg/kg; outline: as §3
Mus musculus [27] = assay: Anti convulsant activity administered intra peritoneally to mouse at maximal electroshock test at 0.5 hr after the drug administered with dose of 100 mg/kg; 0/3= No of animals protected /No of animals tested; type: functional
Mus musculus [28] = assay: Anticonvulsant activity administered intraperitoneally to mouse for toxicity at 4 hr with dose of 30 mg/kg; type: functional; details: route intraperitoneal
Outline: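 Mice given compound i.p. at 30, 100 or 300 mg/kg, dissolved or suspended in 0.5% methylcellulose. Toxicity scored 0.5 h and 4 h after dosing, recorded as number of animals showing toxicity per number tested.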

[29] = Anti convulsant activity administered intra peritoneally to mouse for toxicity at 0.5 hr with dose of 100 mg/kg; 1/8= No of animals exhibiting toxicity /No of animals tested; type: organism-based; set-up: dose 100 mg/kg; details: in vivo, ip
Rattus norvegicus [30] = assay: Anticonvulsant activity after oral administration of 100 mg/kg dose after 30 min in rats; +means 25% of the animals protected; type: functional, organism-based; set-up: dose 100 mg/kg; outline: as §3
Rattus norvegicus [31] = assay: Anticonvulsant activity after oral administration of 100 mg/kg dose after 1 hr in rats;+ means 25% of the animals protected; type: functional, organism-based; set-up: dose 100 mg/kg; outline: as §3
Rattus norvegicus [32] = assay: Anticonvulsant activity after oral administration of 30 mg/kg dose after 30 min in rats; -means No protection; type: functional, organism-based; set-up: dose 30 mg/kg; outline: as §3
Mus musculus [33] = assay: Anti convulsant activity administered intra peritoneally to mouse at maximal electroshock test at 0.5 hr after the drug administered with dose of 300 mg/kg; 1/1= No of animals protected /No of animals tested; type: functional
Mus musculus [34] = assay: Anti convulsant activity administered intra peritoneally to mouse for subcutaneous metrazol test at 0.5 hr with dose of 300 mg/kg; 1/1= No of animals protected /No of animals tested; type: functional
Rattus norvegicus [35] = assay: Anticonvulsant activity after oral administration of 50 mg/kg dose after 15 min in rats; +++ means 75% of the animals protected; type: functional, organism-based; set-up: dose 50 mg/kg; outline: as §3
Rattus norvegicus [36] = assay: Anticonvulsant activity after oral administration of 50 mg/kg dose after 30 min in rats; ++ means 50% of animals protected; type: functional, organism-based; set-up: dose 50 mg/kg; outline: as §2
Rattus norvegicus [37] = assay: Anticonvulsant activity after oral administration of 80 mg/kg dose after 1 hr in rats;+means 25% animals protected; type: functional, organism-based; set-up: dose 80 mg/kg
Outline: (§4)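 Maximal electroshock test in rats after oral dosing in 0.5% methylcellulose (0.04 mL per 10 g body weight). Protection read at 15 min, 30 min, 1 h, 2 h and 4 h after dosing. Graded as the percentage of animals protected, in steps of 25%.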

Mus musculus [38] = assay: Anti convulsant activity administered intra peritoneally to mouse at maximal electroshock test at 4 hr after the drug administered with dose of 300 mg/kg; 1/1= No of animals protected /No of animals tested; type: functional
Mus musculus [39] = assay: Anti convulsant activity administered intra peritoneally to mouse at maximal electroshock test at 0.5 h after the drug administered with dose of 100 mg/kg; 1/3= No of animals protected /No of animals tested; type: functional
Rattus norvegicus [40] = assay: Anticonvulsant activity after oral administration of 80 mg/kg dose after 15 min in rats; + means 25% of the animal protected; type: functional, organism-based; set-up: dose 80 mg/kg; outline: as §4
Rattus norvegicus [41] = assay: Anticonvulsant activity after oral administration of 80 mg/kg dose after 2 hr in rats; + means 25% of the animal is protected; type: functional, organism-based; set-up: dose 80 mg/kg; outline: as §4
Rattus norvegicus [42] = assay: Anticonvulsant activity after oral administration of 80 mg/kg dose after 4 hr in rats;+ means 25% of the animals protected; type: functional, organism-based; set-up: dose 80 mg/kg; outline: as §4
[43] = Anti convulsant activity administered intra peritoneally to mouse for subcutaneous metrazol test at 4 hr with dose of 300 mg/kg; 3/4= No of animals protected /No of animals tested; type: ADME, organism-based; set-up: dose 300 mg/kg

| Structure (SMILES) | Toxicity [1] | Activity (Mus musculus [2]) | Activity (Mus musculus [3]) | Toxicity [4] | Activity (Mus musculus [5]) | Toxicity [6] | Activity (Mus musculus [7]) | Activity (Mus musculus [8]) | Toxicity [9] | Activity (Mus musculus [11]) | Activity (Mus musculus [13]) | Activity (Mus musculus [14]) | Toxicity [15] | Toxicity [16] | Activity (Mus musculus [17]) | Activity (Mus musculus [18]) | Activity (Mus musculus [24]) | Toxicity [25] | Activity (Mus musculus [27]) | Toxicity [29] | also measured |
| --- | --- | --- | --- | --- | --- | --- | --- | --- | --- | --- | --- | --- | --- | --- | --- | --- | --- | --- | --- | --- | --- |
| CC1(C)C(C(=O)NNC(=O)C2C(C)(C)C2(C)C)C1(C)C | 0 | 0 | 0 | 0 | 0 | 0 | 0 | 0 | 0 | 0 | 0 | 0 | 0 | 0 | 0 | 0 |  |  |  |  | Activity (Rattus norvegicus [10]): 25% of the animals protected; Activity (Mus musculus [12]): 0 |
| CC1(C)C(C(=O)NCCS(=O)(=O)[O-])C1(C)C.[Na+] | 0 | 0 | 0 | 0 | 0 | 0 | 0 | 0 | 0 | 0 | 0 | 0 | 0 | 0 | 0 | 0 |  |  |  |  | Anticonvulsant Activity (Rattus norvegicus [19]): 50% of the animals protected; Activity (Rattus norvegicus [20]): 25% of the animals protected; Activity (Mus musculus [12]): 0; Activity (Rattus norvegicus [21]): 25% of the animals protected; Activity (Rattus norvegicus [22]): 25% of the animals protected; Activity (Rattus norvegicus [23]): 25% of the animals protected |
| CCC(CO)NC(=O)C1C(C)(C)C1(C)C (stereo not given) | 0 | 0 | 0 |  | 0 |  | 0 | 0 |  | 0 | 0 | 0 | 0 | 0 | 0 | 0 | 0 | 4 | 0 | 1 | Activity (Rattus norvegicus [26]): 25% of the animals protected; Activity (Rattus norvegicus [20]): 25% of the animals protected; Anticonvulsant Activity (Rattus norvegicus [21]): 25% of the animals protected; Activity (Rattus norvegicus [22]): 25% of the animals protected; Toxicity (Mus musculus [28]): 0 |
| CC(CO)NC(=O)C1C(C)(C)C1(C)C (stereo not given) | 0 | 0 | 0 |  | 0 |  | 0 | 0 |  | 0 | 0 | 0 | 0 | 0 | 0 | 0 | 0 | 4 | 0 | 1 | Activity (Rattus norvegicus [30]): 25% of the animals protected; Activity (Rattus norvegicus [31]): 25% of the animals protected; Toxicity (Mus musculus [28]): 0 |
| CC1(C)C(C(=O)NCCO)C1(C)C | 0 | 0 |  |  | 0 |  |  | 0 | 0 | 0 | 0 | 0 | 0 | 0 | 0 | 0 | 0 | 4 | 0 | 1 | Activity (Rattus norvegicus [32]): 75% of the animals protected; Activity (Mus musculus [33]): 1; Activity (Mus musculus [34]): 1; Activity (Rattus norvegicus [35]): 75% of the animals protected; Anticonvulsant Activity (Rattus norvegicus [36]): 50% of animals protected |
| CNC(=O)N(C)C(=O)C1C(C)(C)C1(C)C | 0 | 0 |  |  | 0 |  | 0 | 0 | 0 | 0 | 0 | 0 | 0 | 0 |  | 0 | 0 |  |  | 1 | Activity (Rattus norvegicus [37]): 25% animals protected; Activity (Mus musculus [38]): 1; Activity (Mus musculus [39]): 1; Activity (Rattus norvegicus [40]): 25% animals protected; Activity (Rattus norvegicus [41]): 25% animals protected; Activity (Mus musculus [33]): 1; Activity (Rattus norvegicus [42]): 25% animals protected; Toxicity [43]: 3 |
